Source: ChEMBL document CHEMBL1158423, “Antibacterial activity of berberine-NorA pump inhibitor hybrids with a methylene ether linking group” (2009)
The source made the active and inactive calls. The calls are words filed in the database; no cut-off is given here.

Key:
Staphylococcus aureus [1] = assay: Antibacterial activity against Staphylococcus aureus K1758 NorA efflux pump-deficient mutant after 18 hrs by twofold serial dilution method; format: functional; conditions: K1758, 18 h
Method in brief: (§1)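 Broth microdilution with serial 2-fold dilutions of compound, cells inoculated at 10^5 per mL, in triplicate. MIC is the lowest concentration giving complete growth inhibition over 18 h at 37 °C. Growth is read as absorbance at 600 nm.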

Staphylococcus aureus [2] = assay: Antibacterial activity against wild type Staphylococcus aureus 8325-4 after 18 hrs by twofold serial dilution method; format: functional; conditions: 8325-4, 18 h
Method in brief: (§2)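 Broth microdilution: cells at 10^5 mL−1 in broth, serial 2-fold dilutions of compound, triplicate determinations; 18 h at 37 °C; growth followed by absorbance at 600 nm. MIC taken as the lowest concentration giving complete growth inhibition.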

Staphylococcus aureus [3] = assay: Antibacterial activity against Staphylococcus aureus K2378 overexpressing NorA efflux pump after 18 hrs by twofold serial dilution method; format: functional; conditions: K2378, 18 h; method in brief: as §1
Escherichia coli [4] = assay: Antibacterial activity against Escherichia coli BW-25116 TolC-deficient mutant after 18 hrs by twofold serial dilution method; format: functional; conditions: BW25116, 18 h; method in brief: as §1
Escherichia coli [5] = assay: Antibacterial activity against Escherichia coli ECM116 mar1642 overexpressing […] pump after 18 hrs by twofold serial dilution method; format: functional; conditions: ECM116, 18 h; method in brief: as §1
Escherichia coli [6] = assay: Antibacterial activity against Escherichia coli K-12 after 18 hrs by twofold serial dilution method; format: functional; conditions: K-12, 18 h; method in brief: as §2
Escherichia coli [7] = assay: Antibacterial activity against Escherichia coli ECM1642 after 18 hrs by twofold serial dilution method; format: functional; conditions: ECM1642, 18 h; method in brief: as §2
Enterococcus faecalis [8] = assay: Antibacterial activity against Enterococcus faecalis OG1RF after 18 hrs by twofold serial dilution method; format: functional; method in brief: as §2
Enterococcus faecalis [9] = assay: Antibacterial activity against Enterococcus faecalis MMH594 after 18 hrs by twofold serial dilution method; format: functional; conditions: MMH594, 18 h; method in brief: as §2
Enterococcus faecalis [10] = assay: Antibacterial activity against Enterococcus faecalis V583 after 18 hrs by twofold serial dilution method; format: functional; conditions: V583, 18 h; method in brief: as §2
[11] = target: T1, Quinolone resistance protein NorA (Staphylococcus aureus) (UniProt P0A0J7); assay: Inhibition of NorA efflux pump in wild type Staphylococcus aureus 8325-4 assessed as increase in berberine accumulation at 3 uM
T1 sequence (whole entry): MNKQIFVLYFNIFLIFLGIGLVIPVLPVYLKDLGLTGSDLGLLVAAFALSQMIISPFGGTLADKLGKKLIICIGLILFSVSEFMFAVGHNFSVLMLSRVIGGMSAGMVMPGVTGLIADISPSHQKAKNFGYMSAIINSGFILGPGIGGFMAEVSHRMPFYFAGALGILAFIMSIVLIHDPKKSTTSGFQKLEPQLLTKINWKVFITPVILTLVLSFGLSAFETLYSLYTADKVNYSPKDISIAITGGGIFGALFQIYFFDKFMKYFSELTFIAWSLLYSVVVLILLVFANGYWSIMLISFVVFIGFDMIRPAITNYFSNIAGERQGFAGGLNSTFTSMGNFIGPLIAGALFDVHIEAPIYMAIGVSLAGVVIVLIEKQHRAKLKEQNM
Method in brief: (§3)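 Cells are grown at 37 °C to OD600 1.5 and washed twice in PBS. They are energised in PBS with 10 mM dextrose (OD ~0.8) for 1 h at 37 °C with aeration, washed, then diluted to OD ~0.3 in PBS. Compounds are added at 3 μM final. Accumulation is followed by fluorescence at ex/em 355/517 nm, with cell-free background subtracted.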

[12] = target: T1, Quinolone resistance protein NorA (Staphylococcus aureus); assay: Inhibition of NorA efflux pump in Staphylococcus aureus K1758 NorA efflux pump-deficient mutant assessed as increase in berberine accumulation at 3 uM; method in brief: as §3
[13] = target: T1, Quinolone resistance protein NorA (Staphylococcus aureus); assay: Inhibition of NorA efflux pump in Staphylococcus aureus K2378 overexpressing NorA efflux pump overexpressing NorA efflux pump assessed as increase in berberine accumulation at 3 uM; method in brief: as §3
[14] = target: T1, Quinolone resistance protein NorA (Staphylococcus aureus); assay: Inhibition of NorA efflux pump in wild type Staphylococcus aureus 8325-4 assessed as potentiation of EtBr uptake at 3 uM
Method in brief: (§4)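 Cells are prepared as for the accumulation assay: grown to OD600 1.5, washed in PBS, energised 1 h at 37 °C in PBS with 10 mM dextrose, then diluted to OD ~0.3 in PBS. The inhibitor (3 μM final) is added before ethidium bromide. Uptake is read by fluorescence at ex/em 530/600 nm, with cell-free background subtracted.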

[15] = target: T1, Quinolone resistance protein NorA (Staphylococcus aureus); assay: Inhibition of NorA efflux pump in Staphylococcus aureus K1758 NorA efflux pump-deficient mutant assessed as potentiation of EtBr uptake at 3 uM; method in brief: as §4
[16] = target: T1, Quinolone resistance protein NorA (Staphylococcus aureus); assay: Inhibition of NorA efflux pump in Staphylococcus aureus K2378 overexpressing NorA efflux pump assessed as potentiation of EtBr uptake at 3 uM; method in brief: as §4
[17] = target: T1, Quinolone resistance protein NorA (Staphylococcus aureus); assay: Inhibition of NorA efflux pump in Staphylococcus aureus K2378 overexpressing NorA efflux pump assessed as inhibition of EtBr efflux at 3 uM
Method in brief: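 K2378 cells are grown at 37 °C to OD ~0.9, washed in PBS and loaded with 3 μM ethidium bromide plus 30 μg/mL reserpine for 20 min at 37 °C. After ice-cold washes, they are added at OD 0.3 to ice-cold PBS with 10 mM dextrose containing inhibitor at 3 μM final. The no-efflux control is PBS without dextrose plus reserpine. Efflux is read at ex/em 530/600 nm.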

Staphylococcus aureus [18] = assay: Antibacterial activity against Staphylococcus aureus K1758 NorA efflux pump-deficient mutant after 18 hrs by twofold serial dilution method relative to berberine; format: functional
Staphylococcus aureus [19] = assay: Antibacterial activity against wild type Staphylococcus aureus 8325-4 after 18 hrs by twofold serial dilution method relative to berberine; format: functional
Method in brief: (§5)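 Broth microdilution with an inoculum of 10^5 cells/mL and serial 2-fold compound dilutions, run in triplicate. Plates were incubated 18 h at 37 °C and growth was read as absorbance at 600 nm. MIC was the lowest concentration giving complete growth inhibition.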

Staphylococcus aureus [20] = assay: Antibacterial activity against Staphylococcus aureus K2378 overexpressing NorA efflux pump after 18 hrs by twofold serial dilution method relative to berberine; format: functional
Escherichia coli [21] = assay: Antibacterial activity against Escherichia coli BW-25116 TolC-deficient mutant after 18 hrs by twofold serial dilution method relative to berberine; format: functional, BW25116; method in brief: as §5
Escherichia coli [22] = assay: Antibacterial activity against Escherichia coli ECM116 mar1642 overexpressing […] pump after 18 hrs by twofold serial dilution method relative to berberine; format: functional; method in brief: as §5
Nucleic Acid [23] = assay: Binding affinity to D1 duplex DNA by electrospray ionization mass spectrometry; format: nucleic-acid assay
Method in brief: (§6)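 Duplex D1, D2 or forked F10 was annealed from complementary strands in 0.1 M ammonium acetate. ESI-MS used a 100 V cone voltage; thirty acquisitions were combined, baseline-subtracted and smoothed.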

Nucleic Acid [24] = assay: Binding affinity to D2 duplex DNA by electrospray ionization mass spectrometry; format: nucleic-acid assay; method in brief: as §6
Nucleic Acid [25] = assay: Binding affinity to F10 duplex DNA by electrospray ionization mass spectrometry; format: nucleic-acid assay; method in brief: as §6
Nucleic Acid [26] = assay: Binding affinity to quadruplex Q1 DNA by electrospray ionization mass spectrometry; format: nucleic-acid assay
Nucleic Acid [27] = assay: Binding affinity to quadruplex Q3 DNA by electrospray ionization mass spectrometry; format: nucleic-acid assay

| SMILES | MIC (Staphylococcus aureus [1]) [µM] | MIC (Staphylococcus aureus [2]) [µM] | MIC (Staphylococcus aureus [3]) [µM] | MIC (Escherichia coli [4]) [µM] | MIC (Escherichia coli [5]) [µM] | MIC (Escherichia coli [6]) [µM] | MIC (Escherichia coli [7]) [µM] | MIC (Enterococcus faecalis [8]) [µM] | MIC (Enterococcus faecalis [9]) [µM] | MIC (Enterococcus faecalis [10]) [µM] | fold change (FC) (Staphylococcus aureus [18]) | fold change (FC) (Staphylococcus aureus [19]) | fold change (FC) (Staphylococcus aureus [20]) | fold change (FC) (Escherichia coli [21]) | fold change (FC) (Escherichia coli [22]) | also measured |
| --- | --- | --- | --- | --- | --- | --- | --- | --- | --- | --- | --- | --- | --- | --- | --- | --- |
| COc1ccc2c(Cc3ccccc3-c3cc4cc([N+](=O)[O-])ccc4[nH]3)c3[n+](cc2c1OC)CCc1cc2c(cc1-3)OCO2 | 3.1 | 3.1 | 3.1 | > 150 | > 150 | > 150 | > 150 | 6.3 | 6.3 | 6.3 | – | – | – | – | – | Activity [11]: Active; Activity [12]: Active; Activity [13]: Active; Activity [14]: Active; Activity [15]: Active; Activity [16]: Active; Activity [17]: Active |
| COc1ccc2c(OCc3ccc4ccccc4c3)c3[n+](cc2c1OC)CCc1cc2c(cc1-3)OCO2.[Br-] | 5.5 | 10.9 | 21.9 | 10.9 | 21.9 | > 175 | > 175 | – | – | – | 7 | 30 | >30 | 30 | 15 | Activity (Nucleic Acid [23]): 30%; Activity (Nucleic Acid [24]): 20%; Activity (Nucleic Acid [25]): 15%; Activity (Nucleic Acid [26]): 100%; Activity (Nucleic Acid [27]): 67% |
| COc1ccc2cc3[n+](cc2c1OC)CCc1cc2c(cc1-3)OCO2 [BERBERINE CHLORIDE] | 40 | 325 | > 650 | 325 | 325 | > 2600 | > 2600 | 650 | > 650 | > 650 | – | – | – | – | – | – |
| COc1ccc2c(OCc3ccc(C#N)cc3)c3[n+](cc2c1OC)CCc1cc2c(cc1-3)OCO2.[Br-] | 91.4 | 183 | > 183 | 91.4 | 45.7 | > 183 | > 183 | – | – | – | <2 | 2 | 4 | 4 | 7 | – |
| COc1ccc2c(OCc3ccccc3)c3[n+](cc2c1OC)CCc1cc2c(cc1-3)OCO2.[Br-] | 12 | 24 | 95.8 | 12 | 24 | > 192 | > 192 | – | – | – | 3 | 14 | 7 | 27 | 14 | – |
| COc1ccc2c(OCc3ccccn3)c3[n+](cc2c1OC)CCc1cc2c(cc1-3)OCO2.[Br-] | 191 | > 191 | > 191 | 191 | 191 | > 191 | > 191 | – | – | – | <5 | <2 | >3 | 2 | 2 | – |
